Reference: ChEMBL document CHEMBL4024790 (J Med Chem, 2018)
Calls of active or inactive are those of the source. The rule behind the calls is not given here.

Tests used:
Rattus norvegicus = assay: Reversal of MK-801-induced disruption of low frequency cortical delta oscillation in Sprague-Dawley rat brain at 0.03 mg/kg, iv in early time point measured up to 55 mins by electrophysiology method; assay type: functional, organism-based
[1] = Volume of distribution at steady state in Wistar Han rat at 1 mg/kg, iv by LC-MS/MS analysis; assay type: ADME, organism-based; settings: in vivo, read-out: Vdss
Procedure, shortened: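 Male Wistar-Han rats got a single IV dose as a solution in 20% (w/v) sulfobutyl ether β-cyclodextrin with hydrochloric acid, at 1 mL/kg. Blood was drawn into K2EDTA via carotid artery cannula at set times from 2 min to 24 h. Plasma was protein-precipitated with acetonitrile plus internal standard and quantified by LC-MS/MS with positive electrospray, standard curve 0.61 to 625 ng/mL.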

[2] = 1-octanol/phosphate buffer solution partition coefficient, log D of the compound at pH 7.4 after 1 hr by LC-MS/MS method; assay type: physicochemical

Vd [1]: 3.94 L/kg
logD at 1 h [2]: 2.3
SMILES: Cc1nc(-c2cnn(C)c2-c2ccc(C(F)(F)F)cn2)c2c(N3CCC3)ncnn12 [PF-05180999]
Activity (Rattus norvegicus): Active
